Assay results collected from several papers.
Compare with care: the assays were run in different laboratories.
Target: Dual specificity protein kinase CLK3 (CLK3, Homo sapiens, UniProt P49761)
Technique: competition with immobilised ligand

| SMILES | test | conditions | remaining binding [%] |
| --- | --- | --- | --- |
| CS(=O)(=O)c1cc(C2(NC(=O)c3cncc4c3cnn4-c3ccc(F)cc3)CC2)ccn1 | cell-free assay | 1 µM | 86 |
| O=C(NCCCN1CCOCC1)c1ccc(Nc2nccc(-c3cc4ccccc4s3)n2)cc1 | binding | 1 µM | 84 |
| C[C@@H](c1ccc(-n2cnc3c(N)ncnc32)cc1)N1CCc2nn(C)c(Cc3ccccc3)c2C1=O | binding | 0.1 µM | 71 |
| O=C(NCC1CCOCC1)c1n[nH]cc1NC(=O)c1c(F)cccc1F | binding | 1 µM | 64 |
| C=CC(=O)N1CCC(C(=O)NCC(=O)N2CCN(c3nc(-c4cnc(N)nc4C(F)F)nc(N4CCOCC4)n3)CC2)CC1 | binding | 1 µM | 97 |
| CCOC(=O)c1cc2cc(-c3cc(C(=O)NCc4ccc(C(=O)O)cc4)nn3C)ccc2[nH]1 | cell-free assay | 0.1 µM | 83 |
| O=C(c1ccc(Nc2nccc(-c3cc4ccccc4s3)n2)cc1)N1CCC(N2CCCC2)CC1 | binding | 1 µM | 73 |
| CO[C@@H](C)c1c(Nc2ccc([C@@H](N(C)C(=O)C3CCS(=O)(=O)CC3)C(F)(F)F)cc2)cnc2cc(Cl)nn12 | cell-free assay | 1 µM | 87 |
| CCN1CCN(Cc2ccc(C(=O)Nc3ccc(C)c(Oc4ccc5c(c4)CC(=O)N5)c3)cc2C(F)(F)F)CC1 | binding | 1 µM | 100 |
| COc1cc(Nc2nccc(-c3cnn4nc(OC)ccc34)n2)cc(C(F)(F)F)c1 | binding | 1 µM | 92 |
| COc1cnc(Nc2cccc(S(N)(=O)=O)c2)nc1N1CCN(c2ccccc2)CC1 | binding | 1 µM | 97 |
| COc1ncc2cc3ccccc3nc2c1C#N | cell-free assay | 5 µM | 94 |
| Cc1cnc(Nc2ccc(C(=O)N3CCC(N4CCCC4)CC3)cc2)nc1-c1cc2ccccc2s1 | binding | 1 µM | 7 |
| O=S(=O)(NC1CCC(c2cc(F)ccc2F)(S(=O)(=O)c2ccc(Cl)cc2)CC1)C(F)(F)F (centres unmarked) | cell-free assay | 1 µM | 86 |
